NTR1 ag: agonists of human neurotensin receptor NTR1. P30989. NTR1-U2OS beta-arrestin-GFP spot imaging, agonist mode. activation, % at 20 µM. actives 0.17% (n = 330,000). AID 493036;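 active = activation at or above 40% of the spot to cytoplasm intensity ratio, with at least 20 cells analyzed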;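 note: 0% = DMSO without peptide and 100% = 100 nM NTR1 peptide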
SR-BI uptake up: enhances SR-BI lipid uptake from DiI-HDL; actives 0.096% (n = 320,000); CHO ldlA[mSR-BI] cells, DiI-HDL uptake fluorescence, 3 h; 100 = double the neutral-control signal; AID 504775; activation, % at 12.5 µM;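 active = mean replicate activation of at least 60% and every replicate at or above 60%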;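 note: 0% = median plate neutral-control signal and 100% = twice that signal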
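Material – SR-BI-overexpressing, LDLR-lacking CHO cells · Medium – BSA-supplemented, HEPES-buffered Ham's F12, pH 7.4 · Doses – single concentration · Times – compound with DiI-HDL co-incubation, 3 h at 37 °C · Measured by – bottom-read fluorescence, 550/595 nm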
Vif inh: inhibitors of HIV Vif; inhibition, % at 7.49 µM; HEK293T cells, Vif self-association by quenched fluorescence, imaging, 24 h; actives 0.35% (n = 340,000); AID 602346; in the data active = inhibition above about 50%, passing the limit was not always enough
CaV13 ICDI inh: Disruptors of the CACNA1D IQ motif to Ca2+-dependent inactivation inhibitor domain association, primary screening, Förster resonance energy transfer in intact living …; HEK cells, CFP/YFP FRET ICDI-IQ, plate reader, 10 min; percent FRET-ratio fall versus neutral wells; inhibition, % at 12.3 µM; actives 0.098% (n = 340,000);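 active = mean replicate inhibition of at least 30% and at least 1% of replicates passing that level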;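 note: 0% = median of the neutral control wells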
SR-BI DiI inh: mouse SR-BI HDL lipid transfer inhibition. Q61009. ldlA[mSR-BI] CHO cells, DiI-HDL uptake fluorescence, 3 h. inhibition, % at 12.5 µM. actives 0.96% (n = 320,000);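 active = mean replicate inhibition of at least 70% and a set share of replicates each scoring 70 or more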;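 note: 0% = median of neutral control wells and 100% = median of positive control wells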
Target sequence (Q61009 whole entry, looked up): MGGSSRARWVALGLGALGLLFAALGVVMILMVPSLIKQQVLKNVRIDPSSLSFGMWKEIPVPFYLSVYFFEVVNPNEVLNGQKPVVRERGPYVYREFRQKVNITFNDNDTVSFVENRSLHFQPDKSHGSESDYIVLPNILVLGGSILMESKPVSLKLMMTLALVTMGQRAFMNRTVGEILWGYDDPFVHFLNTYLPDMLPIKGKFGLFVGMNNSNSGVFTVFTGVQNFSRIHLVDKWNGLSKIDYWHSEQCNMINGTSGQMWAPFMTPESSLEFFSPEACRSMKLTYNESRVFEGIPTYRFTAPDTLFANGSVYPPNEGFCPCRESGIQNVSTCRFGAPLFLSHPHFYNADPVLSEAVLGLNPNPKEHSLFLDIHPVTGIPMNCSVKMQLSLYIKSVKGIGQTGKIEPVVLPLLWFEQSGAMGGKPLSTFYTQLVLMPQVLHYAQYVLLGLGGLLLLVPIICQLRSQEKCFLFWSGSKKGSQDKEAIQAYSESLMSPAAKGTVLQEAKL
V-ATPase pHluor: yeast V-ATPase proton transport regulation by pHLuorin; S. cerevisiae, pHLuorin cytosolic pH fluorescence; response, % at 10 µM; actives 0.37% (n = 350,000); in the data active = response mostly above about 7.3%, no sharp cut-off; inactive = mostly below about 5.4%; note: actives read high
Numbers without * were called inactive. Only some compounds are listed: those with a hit (about 1.7% of all), similar ones and a draw of the others.

How did O=C(CSc1ccc2nnc(-c3ccc(Cl)cc3)n2n1)N1CCc2ccccc21 do in these assays?
NTR1 ag: 3; SR-BI uptake up: -2; Vif inh: 13; CaV13 ICDI inh: -8; SR-BI DiI inh: 2; V-ATPase pHluor: 4

How did CCOC(=O)c1cc(NC(=O)N(C)C2CCCCC2)c(C)nc1C do in these assays?
NTR1 ag: 0; SR-BI uptake up: -74; Vif inh: -8; CaV13 ICDI inh: -4; SR-BI DiI inh: 74*; V-ATPase pHluor: -2

Results for O=C(Nc1ccc(S(=O)(=O)Nc2ncccn2)cc1)C1CC(=O)N(c2ccc(Cl)cc2)C1 (stereo not given) ?
NTR1 ag: 1; Vif inh: 56*; CaV13 ICDI inh: -3; V-ATPase pHluor: 2

Results for Cc1ccc(OCC(=O)NC2=NCCS2)cc1 ?
NTR1 ag: -1; SR-BI uptake up: 3; Vif inh: 10; CaV13 ICDI inh: -5; SR-BI DiI inh: -3; V-ATPase pHluor: -7

How did COc1ccccc1/C=N/Nc1nc(C)cc(=O)[nH]1 do in these assays?
Vif inh: -4; CaV13 ICDI inh: 40*; V-ATPase pHluor: 0

Results for O=C(/C=C/c1ccc(O)cc1)c1ccc(NC2=C(N3CCCCC3)C(=O)c3ccccc3C2=O)cc1 ?
NTR1 ag: 1; SR-BI uptake up: -90; Vif inh: -2; CaV13 ICDI inh: -8; SR-BI DiI inh: 90*; V-ATPase pHluor: -3

What do the screens show for `COc1ccc(NC(=S)Nc2nc(CC(=O)Nc3ccccc3OC)cs2)cc1`?
NTR1 ag: 8; SR-BI uptake up: -50; Vif inh: -25; CaV13 ICDI inh: -6; SR-BI DiI inh: 50; V-ATPase pHluor: 0

What do the screens show for `CN(O)/C=N/C(=S)Nc1ccc(Cl)cc1Cl`?
NTR1 ag: 3; SR-BI uptake up: -14; Vif inh: 18; CaV13 ICDI inh: -4; SR-BI DiI inh: 14; V-ATPase pHluor: 0

What do the screens show for `Cc1cc(-c2ccccc2)nc(N/N=C/c2ccccc2)n1`?
NTR1 ag: 3; SR-BI uptake up: -72; Vif inh: 0; CaV13 ICDI inh: -4; SR-BI DiI inh: 72*; V-ATPase pHluor: 5

What do the screens show for `COc1c(F)c(F)c(C(=O)Nc2ccc(NC(=O)c3ccco3)cc2)c(F)c1F`?
NTR1 ag: 0; SR-BI uptake up: -74; Vif inh: -22; CaV13 ICDI inh: -3; SR-BI DiI inh: 74*; V-ATPase pHluor: 6

What do the screens show for `Cc1nn(C)cc1NC(=O)c1cc2nc(-c3ccco3)cc(C(F)(F)F)n2n1`?
NTR1 ag: 2; SR-BI uptake up: -40; Vif inh: -8; CaV13 ICDI inh: -21; SR-BI DiI inh: 40; V-ATPase pHluor: 3

What do the screens show for `C[C@H]1CN([C@@H](C)CO)C(=O)Cc2cc(NC(=O)CCC(F)(F)F)ccc2O[C@H]1CN(C)Cc1ccc(C(F)(F)F)cc1`?
NTR1 ag: 15; SR-BI uptake up: 25; CaV13 ICDI inh: -5; SR-BI DiI inh: -25; V-ATPase pHluor: 1

Results for COc1ccccc1/C=C/C=N/n1c(-c2ccc(F)cc2)n[nH]c1=S ?
NTR1 ag: 8; Vif inh: -4; CaV13 ICDI inh: -20; V-ATPase pHluor: -4

How did O=C(/C=C/c1ccccc1O)c1ccco1 do in these assays?
NTR1 ag: 10; SR-BI uptake up: -3; Vif inh: 10; CaV13 ICDI inh: -1; SR-BI DiI inh: 3; V-ATPase pHluor: -3

How did COc1c(C=O)c2c(c(OC)c1OC)-c1ccc(OC)c(=O)cc1C(NC(C)=O)CC2 (stereo not given) do in these assays?
SR-BI uptake up: -4; Vif inh: 90*; CaV13 ICDI inh: -12; SR-BI DiI inh: 4; V-ATPase pHluor: 3

What do the screens show for `CC[C@H](C)[C@H](NC(N)=O)C(=O)NCCc1ccc(OC)cc1`?
NTR1 ag: 0; SR-BI uptake up: 11; Vif inh: -3; CaV13 ICDI inh: -5; SR-BI DiI inh: -11; V-ATPase pHluor: -4

Results for C#CCOCCOCCOCCNc1nc(N2CCN(C(=O)CCCCCCCCCCNC(=O)[C@H](CCCCN)n3cc(CCCC(=O)O)nn3)CC2)nc(N2CCN(C(=O)CCCCCCCCCCNC(=O)[C@H](CCCN=C(N)N)n3cc(C[C@@H](C)CC)nn3)CC2)n1 ?
NTR1 ag: 1; SR-BI uptake up: -80; Vif inh: 12; SR-BI DiI inh: 80*; V-ATPase pHluor: -3

What do the screens show for `C#CCOCCOCCOCCNc1nc(N2CCN(C(=O)[C@H](C)n3cc(CCC(=O)O)nn3)CC2)nc(N2CCN(C(=O)[C@H](CCCCN)n3cc(CCCC)nn3)CC2)n1`?
SR-BI uptake up: 20; Vif inh: 3; CaV13 ICDI inh: -13; SR-BI DiI inh: -20; V-ATPase pHluor: 6

How did CCOC(=O)CNC(=O)c1ccc2[nH]c3c(c2c1)CCCC3 do in these assays?
NTR1 ag: 1; SR-BI uptake up: -24; Vif inh: 72*; CaV13 ICDI inh: -10; SR-BI DiI inh: 24; V-ATPase pHluor: -4

How did CC12CC3CC(C)(C1)CC(C(=O)Nc1nncs1)(C3)C2 do in these assays?
NTR1 ag: 2; SR-BI uptake up: 12; Vif inh: 0; CaV13 ICDI inh: -3; SR-BI DiI inh: -12; V-ATPase pHluor: -2

What do the screens show for `CC(=O)c1c(C)[nH]c(C(=O)Nc2cc(C)cc(C)c2)c1C`?
NTR1 ag: 0; SR-BI uptake up: -83; Vif inh: 0; SR-BI DiI inh: 83*; V-ATPase pHluor: -6

Results for CCCNC(=O)c1ccc(N2CCC3(CC2)CC(c2cccc(Br)c2)=NO3)c([N+](=O)[O-])c1 ?
NTR1 ag: -1; SR-BI uptake up: -62; Vif inh: -10; CaV13 ICDI inh: -9; SR-BI DiI inh: 62; V-ATPase pHluor: -3

Results for NC(=S)NN=C1CCCCCCCCCC1 ?
SR-BI uptake up: -76; Vif inh: -1; CaV13 ICDI inh: -10; SR-BI DiI inh: 76*; V-ATPase pHluor: 0

How did CCOc1cc(C(=O)N/N=C\c2cn(CC)nc2C)cc(OCC)c1OCC do in these assays?
NTR1 ag: -2; SR-BI uptake up: -81; Vif inh: -6; CaV13 ICDI inh: -5; SR-BI DiI inh: 81*; V-ATPase pHluor: 0

Results for CNC(=S)N/N=C/c1cn(CCOc2cccc(OC)c2)c2ccccc12 ?
NTR1 ag: 1; SR-BI uptake up: -80; Vif inh: -1; CaV13 ICDI inh: -6; SR-BI DiI inh: 80*; V-ATPase pHluor: -2

What do the screens show for `CC1=C(C(N)=O)C(c2ccc(Cl)cc2)n2nc(CCCO)nc2N1` (stereo not given)?
NTR1 ag: 0; SR-BI uptake up: 12; Vif inh: 41; CaV13 ICDI inh: -4; SR-BI DiI inh: -12; V-ATPase pHluor: 2
